Only some compounds are listed: those with a hit (about 1.6% of all), similar ones and a draw of the others.
Arr AP2 block – inhibitors of human beta-arrestin and AP2 interaction | FITC-arrestin peptide / GST-AP2 beads, flow cytometry; AP2 beta2 appendage carries R879A mutation | inhibition, % at 10 µM | 0.31% of 340,000 active;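 active means inhibition above a set limit, near 3 SD of compounds lacking own fluorescence, cut at about 54% in these data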;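 further: plate controls were DMSO wells for no effect and 5 µM unlabelled arrestin peptide for full effect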
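System: GST-AP2 R879A glutathione beads | Also added: FITC-arrestin peptide, 50 nM | Times: 12 min plus 1 h, RT | Signal: Bead flow cytometry, FITC channel | Buffer or medium: PBS with 0.05% Tween 20 and 0.1% BSA | Read-out basis: Percent drop in bead-associated FITC signal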
HDAC3 inhib – human HDAC3 inhibition | recombinant HDAC3, fluorogenic peptide/trypsin coupled, fluorescence | inhibition, % at 8.3 µM | 0.15% of 320,000 active | AID 2718; in the data active means inhibition above about 26%, passing the limit was not always enough
DSG3 Ab inh – human desmoglein-3 autoantibody binding inhibition. P32926. DSG3-coupled beads, scFv-anti-DSG3-GFP binding, flow cytometry; stronger effect = lower value. binding (percent of control), % at 10 µM. 0.48% of 310,000 active;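 active means binding more than 3 SD below its plate's average and above zero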;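 further: hits lower antibody fragment binding to DSG3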
GASC-1 inh – inhibitors of human GASC-1 (JMJD2C) demethylase | Q9H3R0 | inhibition, % at 2.35 µM | 0.069% of 330,000 active | AID 2099 | GST-JMJD2C(1-420) H3K9me3 demethylation, DELFIA europium;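 active means more than half of a compound's replicate wells show inhibition beyond 50%, single wells judged on their own value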;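 further: signal counts dimethyl H3K9 product captured on neutravidin plate; 0% = median of DMSO wells and 100% = 0.3 times that DMSO median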
T cell HTS – T cell immune modulation candidate | 2C CD8+ T cell-vesicle binding, flow cytometry; stronger effect = lower value | response (vesicle binding), % at 7 µM | 0.068% of 330,000 active | AID 2052;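 active means response, share of CD8 T cells binding vesicles, and their 90th percentile fluorescence all below set limits, cut at about 80% in these data, passing the limit was not always enough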;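 further: values below 100% mean blocked vesicle binding to the CD8+ T cells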
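Incubation: binding step 1.5 h, 37 °C, antibody labelling 20 min, ice; system: murine 2C transgenic CD8+ T lymphocytes; technique: cytometric PE anti-B7-1 and Alexa647 anti-CD8 signals after 1% paraformaldehyde fixation; also added: QL9-charged Drosophila Ld/ICAM-1/B7-1 vesicles; control set: naked versus QL9-loaded vesicles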
LANA-H2B inh – blocks KSHV LANA binding to histone H2A/H2B; Q9QR71; inhibition, % (concentration not given with the values); 0.6% of 320,000 active; AID 2629; cell-free LANA-H2A/H2B peptide, fluorescence polarization; in the data active means inhibition mostly above about 10%, no sharp cut-off; inactive means mostly below about 6.7%
Arr-AP2 CP1 – blocks beta-arrestin peptide binding to human AP2 | shares compounds with Arr AP2 block | GST-AP2 beads, FITC arrestin peptide binding, flow cytometry; GST-fused beta2-adaptin appendage, R879A mutant | inhibition, % at 10 µM | 2% of 1,300 active;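 active means inhibition above a set limit, roughly 3 SD of non-fluorescent compound noise, cut at about 38% in these data; inactive means inhibition at or below that limit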;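 further: loss of bead fluorescence from 50 nM FITC arrestin peptide bound to appendage; 0% = negative control wells and 100% = excess unlabelled arrestin peptide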
Target sequence (P63010 whole entry, looked up, the tested form may be a part, one chain of several): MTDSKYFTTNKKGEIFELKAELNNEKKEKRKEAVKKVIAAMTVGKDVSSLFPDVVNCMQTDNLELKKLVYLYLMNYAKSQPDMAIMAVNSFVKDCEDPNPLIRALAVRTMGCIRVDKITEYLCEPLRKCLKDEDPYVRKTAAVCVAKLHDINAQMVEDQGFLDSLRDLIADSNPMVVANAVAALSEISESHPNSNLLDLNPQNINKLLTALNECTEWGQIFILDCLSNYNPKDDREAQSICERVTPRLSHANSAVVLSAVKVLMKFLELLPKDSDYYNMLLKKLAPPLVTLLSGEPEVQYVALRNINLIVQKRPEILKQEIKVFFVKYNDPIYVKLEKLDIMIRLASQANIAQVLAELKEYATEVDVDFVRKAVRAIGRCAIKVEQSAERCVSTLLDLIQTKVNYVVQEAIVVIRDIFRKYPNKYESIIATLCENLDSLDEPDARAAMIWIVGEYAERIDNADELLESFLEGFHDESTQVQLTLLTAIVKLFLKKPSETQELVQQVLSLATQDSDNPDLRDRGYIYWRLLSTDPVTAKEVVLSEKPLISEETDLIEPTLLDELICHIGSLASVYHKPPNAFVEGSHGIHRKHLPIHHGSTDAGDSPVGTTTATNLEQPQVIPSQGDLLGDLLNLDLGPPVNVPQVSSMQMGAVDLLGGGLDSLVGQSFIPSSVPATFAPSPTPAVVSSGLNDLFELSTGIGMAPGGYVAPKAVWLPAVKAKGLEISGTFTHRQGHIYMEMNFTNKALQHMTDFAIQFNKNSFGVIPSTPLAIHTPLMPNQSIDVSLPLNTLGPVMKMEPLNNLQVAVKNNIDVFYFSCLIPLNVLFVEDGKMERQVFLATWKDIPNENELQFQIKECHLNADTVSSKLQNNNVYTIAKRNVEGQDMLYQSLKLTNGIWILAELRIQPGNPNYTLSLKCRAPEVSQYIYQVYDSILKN
GST-FITC bead – counter-screen for beta-arrestin AP2 inhibitors: GST-GSH bead binding. inhibition, % at 10 µM. 2% of 1,300 active. shares compounds with Arr AP2 block. AID 588338. GST-fluorescein binding to GSH beads, fluorescence;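 active means inhibition above 50%, about 3 SD of the inhibition seen with non-fluorescent compounds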;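 further: fluorescein maleimide labelled GST captured on 4 micron glutathione beads; higher means more loss of bead fluorescence from quenching or blocked binding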
The depositor's hits bear a star.

How did Cc1ccc(CNC(=O)CS(=O)(=O)c2cn(CC(=O)N3CCOCC3)c3ccccc23)cc1 do in these assays?
Arr AP2 block: 60.0*; HDAC3 inhib: -8.1; DSG3 Ab inh: 112.3; GASC-1 inh: -10.9; T cell HTS: 227.2; LANA-H2B inh: -1.8; Arr-AP2 CP1: -0.9; GST-FITC bead: -12.4

Results for COc1cc(C(=O)OCC(=O)Nc2nnc(-c3ccccc3)o2)cc(OC)c1OC ?
Arr AP2 block: 55.0*; DSG3 Ab inh: 105.9; GASC-1 inh: 5.0; T cell HTS: 304.2; Arr-AP2 CP1: -5.8; GST-FITC bead: -7.7

How did CC(=O)c1cccc(NC(=O)C2CCCN2S(=O)(=O)c2cccs2)c1 (stereo not drawn) do in these assays?
DSG3 Ab inh: 100.2

Results for COc1ccc(C(CNC(=O)c2c(C)nn(Cc3ccc(C)cc3)c2Cl)N2CCOCC2)cc1 (stereo not drawn) ?
Arr AP2 block: 2.2; HDAC3 inhib: 0.6; DSG3 Ab inh: inconclusive; GASC-1 inh: 0.1; T cell HTS: 212.6; LANA-H2B inh: -6.7

What do the screens show for `COc1ccc(/C=N/NC(=O)c2ccc(CSc3nc(C)cc(C)n3)cc2)cc1O`?
Arr AP2 block: 9.0; HDAC3 inhib: 5.6; DSG3 Ab inh: 100.8; GASC-1 inh: -8.0; T cell HTS: 393.1; LANA-H2B inh: -0.5

What do the screens show for `O=S(=O)(Nc1ccc2c(c1)OCCO2)c1c(F)cccc1F`?
Arr AP2 block: 59.1*; HDAC3 inhib: 3.2; DSG3 Ab inh: 109.3; GASC-1 inh: 4.8; T cell HTS: 182.5; LANA-H2B inh: -3.6; Arr-AP2 CP1: -11.3; GST-FITC bead: 0.7

Results for COc1ccc(C(=O)Nc2ccc3c(c2)C(=O)N(C)C3=O)cc1OC ?
Arr AP2 block: 6.2; HDAC3 inhib: -0.8; DSG3 Ab inh: 95.1; GASC-1 inh: -1.8; T cell HTS: 138.2; LANA-H2B inh: -3.6

What do the screens show for `N#Cc1nc(-c2ccco2)oc1NCc1ccc(F)cc1`?
Arr AP2 block: 71.8*; HDAC3 inhib: -20.0; DSG3 Ab inh: 96.7; GASC-1 inh: 7.1; T cell HTS: 194.0; LANA-H2B inh: -1.4; Arr-AP2 CP1: -7.8; GST-FITC bead: -2.8

What do the screens show for `Cc1cc(Br)ccc1NC(=O)C1CSC2(C)CCC(=O)N12` (stereo not drawn)?
Arr AP2 block: -2.5; HDAC3 inhib: -2.6; DSG3 Ab inh: 97.5; GASC-1 inh: 153.5; T cell HTS: 271.4; LANA-H2B inh: 5.1

What do the screens show for `COc1ccc(CCC(=O)N2CCN(S(=O)(=O)c3cccc(Cl)c3)CC2)cc1`?
Arr AP2 block: 56.1*; HDAC3 inhib: 3.5; DSG3 Ab inh: 101.0; GASC-1 inh: -7.5; T cell HTS: 564.5; LANA-H2B inh: 2.7; Arr-AP2 CP1: -7.6; GST-FITC bead: 0.2

Results for Cc1ccccc1CN1CCC(N2CCC(C(=O)NCC3CCCO3)CC2)CC1 (stereo not drawn) ?
Arr AP2 block: 64.5*; HDAC3 inhib: -1.4; DSG3 Ab inh: 122.2; GASC-1 inh: -1.9; T cell HTS: 334.1; LANA-H2B inh: 0.2; Arr-AP2 CP1: -2.5; GST-FITC bead: -5.3

What do the screens show for `CC1CC(=O)Nc2ccccc2N1C(=O)CSc1ncnc2sccc12` (stereo not drawn)?
Arr AP2 block: -2.0; HDAC3 inhib: 8.7; DSG3 Ab inh: 101.3; GASC-1 inh: -29.2; T cell HTS: 344.9; LANA-H2B inh: -0.2

Results for Nc1nnc(SCC(=O)OCC(=O)Nc2ccccc2F)s1 ?
Arr AP2 block: 57.0*; HDAC3 inhib: -2.6; DSG3 Ab inh: 93.7; GASC-1 inh: -3.7; T cell HTS: 198.4; LANA-H2B inh: -1.0; Arr-AP2 CP1: -6.5; GST-FITC bead: -10.1

Results for CCc1ccc(C(=O)NNC(=O)CCC2CCCCC2)cc1 ?
Arr AP2 block: 24.3; HDAC3 inhib: 4.8; DSG3 Ab inh: 99.9; GASC-1 inh: -37.7; T cell HTS: 272.3; LANA-H2B inh: -0.4

What do the screens show for `CC12CCC(=O)N1C(C(=O)OCC(=O)Nc1ccc(Cl)c(Cl)c1)CS2` (stereo not drawn)?
Arr AP2 block: -10.4; HDAC3 inhib: inconclusive; DSG3 Ab inh: 102.2; GASC-1 inh: -8.3; T cell HTS: 923.5; LANA-H2B inh: -2.6; Arr-AP2 CP1: 5.5; GST-FITC bead: -4.9

Results for CCn1c(CC(=O)Nc2ccc(OC)cc2)nnc1SCC(=O)N1CCOCC1 ?
Arr AP2 block: 65.9*; HDAC3 inhib: -3.1; DSG3 Ab inh: 110.0; GASC-1 inh: 2.7; T cell HTS: 465.0; LANA-H2B inh: 4.2; Arr-AP2 CP1: 5.8; GST-FITC bead: -7.6

How did O=C(Nc1cccc(F)c1)Nc1cnccn1 do in these assays?
Arr AP2 block: 1.0; DSG3 Ab inh: 103.0; GASC-1 inh: -3.9; T cell HTS: 345.6; LANA-H2B inh: 5.8; Arr-AP2 CP1: -6.7; GST-FITC bead: -5.8

What do the screens show for `O=C(Cc1ccc(NC(=O)C2CCN(C(=O)C3CCC3)CC2)cc1)Nc1cccc(C(=O)N2CCCCC2)c1`?
Arr AP2 block: 60.3*; DSG3 Ab inh: 101.5; Arr-AP2 CP1: 4.5; GST-FITC bead: -11.9

What do the screens show for `Cc1ccccc1CN1CCN(CC2CC2)CC1CCO` (stereo not drawn)?
Arr AP2 block: 56.9*; HDAC3 inhib: -0.3; DSG3 Ab inh: 117.8; GASC-1 inh: 2.9; T cell HTS: 188.8; LANA-H2B inh: 2.7; Arr-AP2 CP1: 4.2; GST-FITC bead: -4.5

What do the screens show for `COc1ccc(NC(=O)Nc2cnccn2)cc1`?
Arr AP2 block: -15.9; DSG3 Ab inh: 97.2; GASC-1 inh: 16.7; T cell HTS: 736.2; LANA-H2B inh: 1.4; Arr-AP2 CP1: 8.7; GST-FITC bead: 2.7

What do the screens show for `COc1ccc(OCCC(=O)Nc2nccs2)cc1`?
Arr AP2 block: 54.3*; HDAC3 inhib: 0.5; DSG3 Ab inh: 91.2; GASC-1 inh: 6.2; T cell HTS: 199.7; LANA-H2B inh: 1.1; Arr-AP2 CP1: -3.9; GST-FITC bead: 0.6

How did COC(=O)c1cc(OC)c(OC)cc1NC(=S)N1CCCC1 do in these assays?
Arr AP2 block: 55.6*; HDAC3 inhib: -0.8; DSG3 Ab inh: 110.8; GASC-1 inh: -13.7; T cell HTS: 217.9; LANA-H2B inh: 1.8; Arr-AP2 CP1: 2.4; GST-FITC bead: -5.2

Results for O=C(Nc1cccc(S(=O)(=O)N2CCOCC2)c1)c1ccc(=O)[nH]c1 ?
Arr AP2 block: -2.1; HDAC3 inhib: -9.9; DSG3 Ab inh: 102.0; GASC-1 inh: 9.9; T cell HTS: 274.6; LANA-H2B inh: -4.5; Arr-AP2 CP1: -6.6; GST-FITC bead: 4.6

How did Fc1cccc(Cl)c1/C=N/Nc1ccccn1 do in these assays?
Arr AP2 block: 10.5; HDAC3 inhib: -1.5; DSG3 Ab inh: 99.7; GASC-1 inh: 7.3; T cell HTS: 257.5; LANA-H2B inh: 4.1

Screening results (PubChem)
